Assay results reported in ChEMBL document CHEMBL1148441, “Simple, short peptide derivatives of a sulfonylindolecarboxamide (L-737,126) active in vitro against HIV-1 wild type and variants carrying non-nucleoside reverse transcriptase inhibitor resistance mutations” (J Med Chem, 2004).

Legend:
[1] = test system: Human immunodeficiency virus 1; experiment: Inhibition of HIV-1 (IIIB) induced cytopathicity in MT-4 cells.; type: functional, organism-based; conditions: Human immunodeficiency virus 1, MT4
Method in brief: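 HIV-1 IIIB (from persistently infected H9/IIIB supernatant) added to MT-4 cells (1×10^4/well) with graded compound concentrations, dose set to give full cytopathicity by day 4, 37 °C. Cell viability read by MTT; EC50 = concentration giving 50% protection. Mean of three experiments.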

[2] = Selectivity index (Ratio of CC50/EC50).; type: functional
Method in brief: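 Ratio of CC50 (MTT viability of mock-infected MT-4 cells) to EC50 (MTT protection of MT-4 cells from cytopathicity of HIV-1 IIIB, inoculum giving complete cytopathicity at day 4, 37 °C); both run in parallel on the same compound dilution series.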

[3] = In vitro concentration required to reduce the amount of p24 by 90% in WTIIIB infected C8166 cells; type: functional; conditions: Homo sapiens
Method in brief: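 C8166 cells (1×10^4 per well) in RPMI 1640 with 10% FCS, exposed to serial compound dilutions (DMSO stock 200 mM, diluted in medium), then infected with HIV-1 IIIB from H9/IIIB supernatants, inoculum sized for complete cytopathicity at day 4; incubation at 37 °C; p24 measured by immunoenzymatic kit; EC90 = concentration cutting p24 by 90%; means of three experiments.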

[4] = test system: Human immunodeficiency virus 1; experiment: Inhibition of Efavirenz resistant HIV-1 (K103N-Y181C) induced cytopathicity in MT-4 cells.; type: functional, organism-based; conditions: Human immunodeficiency virus 1, MT4
Method in brief: (§1)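 MT-4 cells (1×10^4/well) with test compound dilutions (from 200 mM DMSO stock) infected with mutant HIV-1 at a CCID50 dose causing complete cytopathicity by day 4, 37 °C; viability by MTT. Y181C from clinical isolate passaged under nevirapine; K103N–Y181C from IIIB passaged under BI-RG 587. EC50 = 50% protection; mean of three experiments.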

[5] = test system: Human immunodeficiency virus 1; experiment: In vitro reduction of p24 by 90% in Efavirenz resistant HIV-1 (K103R, V179D, P225H) infected C8166 cells.; type: functional; conditions: Human immunodeficiency virus 1, C8166
Method in brief: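 C8166 cells (1×10^4/well) with compound dilutions infected with K103R–V179D–P225H HIV-1 (IIIB passaged in C8166 under efavirenz up to 2 μM), 37 °C; p24 antigen measured by immunoenzymatic kit alongside WT IIIB. EC90 = concentration cutting p24 by 90%; mean of three experiments.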

[6] = test system: Human immunodeficiency virus 1; experiment: Inhibition of Efavirenz resistant HIV-1 (Y181C) induced cytopathicity in MT-4 cells.; type: functional, organism-based; conditions: Human immunodeficiency virus 1, MT4; method in brief: as §1
MT4 = experiment: In vitro cytotoxicity against mock infected MT-4 cells.; type: functional; conditions: Homo sapiens
Method in brief: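 Mock-infected MT-4 cells (1×10^4 per well) in RPMI 1640 with 10% FCS, 37 °C, 5% CO2, exposed to serial compound dilutions (DMSO stock 200 mM, diluted in medium), run in parallel with antiviral wells; viability read by MTT; CC50 = concentration reducing viability by 50%; means of three separate experiments, triplicate samples.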

Row | SMILES | EC50 [1] [nM] | Ratio [2] | EC90 [3] [nM] | EC50 [4] [µM] | EC90 [5] [nM] | EC50 [6] [nM] | CC50 (MT4) [µM]
1 | Cc1cc(C)cc(S(=O)(=O)c2c(C(=O)NCC(N)=O)[nH]c3ccc(Cl)cc23)c1 | 6 | 5000 | 10 | 0.8 | 100 | 30 | 30
2 | NC(=O)c1[nH]c2ccc(Cl)cc2c1S(=O)(=O)c1ccccc1 [L-737126] |  | 45000 | 7 | 8 | 900 | 20 | 45
3 | O=C1Nc2ccc(Cl)cc2[C@@](C#CC2CC2)(C(F)(F)F)O1 [EFAVIRENZ] |  |  | 8 |  | 1800 |  | 35
4 | NNC(=O)c1[nH]c2ccc(Cl)cc2c1S(=O)(=O)c1ccccc1 |  | > 10000 | 20 | ≥ 100 | 3000 | 400 | > 100
5 | Cc1cc(C)cc(S(=O)(=O)c2c(C(N)=O)[nH]c3ccc(Cl)cc23)c1 |  | 3750 | 6 | 0.6 | 80 | 30 | 15
6 | Cc1cc(C)cc(S(=O)(=O)c2c(C(=O)NC(C)C(N)=O)[nH]c3ccc(Cl)cc23)c1 (stereo not drawn) | 3 | 1330 | 4 | 0.7 | 40 | 10 | 4
7 | CC(NC(=O)c1[nH]c2ccc(Cl)cc2c1S(=O)(=O)c1ccccc1)C(N)=O (stereo not drawn) | 10 | 6400 |  | 16 | 3000 | 360 | 64
8 | Cc1cc(C)cc(S(=O)(=O)c2c(C(=O)NC(C)C(=O)NN)[nH]c3ccc(Cl)cc23)c1 (stereo not drawn) | 30 | 666 | 70 | 4.7 | 700 | 140 | 20
9 | Cc1ccnc2c1NC(=O)c1cccnc1N2C1CC1 [NEVIRAPINE] | 400 | > 270 | 120 | > 30 | > 30000 | > 30000 | > 100
10 | NC(=O)CNC(=O)c1[nH]c2ccc(Cl)cc2c1S(=O)(=O)c1ccccc1 | 13 | 5000 |  | > 20 | 2700 | 180 | 65
11 | Cc1cc(C)cc(S(=O)(=O)c2c(C(=O)NCC(=O)NN)[nH]c3ccc(Cl)cc23)c1 | 10 | > 10000 | 30 | 2 | 1000 | 50 | > 100
